Assay outcomes deposited in PubChem by several laboratories.
In the library only some 12% were active in any assay of this set; here they are far more common.
Lmaj promast: Leishmania major promastigote growth inhibition | inhibition, % at 10 µM | Leishmania major promastigotes, resazurin fluorescence viability | 200,000 compounds, 9% hits; in the data active = inhibition above about 50%;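 note: promastigotes grown with compound for 44 hours at 28 °C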
ROMK primary: modulators of human ROMK potassium channel; Tet-inducible ROMK, thallium flux fluorescence; actives lie on both sides; AID 1918; P48048; B-score at 10 µM; 130,000 compounds, 2% hits;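 active = signal ratio slope over the read window, or its plate-corrected B-score, at least 3 SD from the plate mean, either direction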;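 note: B-score of the F/F0 ratio slope over 7 to 12 s after thallium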
Diaphorase act: activates diaphorase or chemically reduces, flagging diaphorase assay artifacts | AID 1229 | 190,000 compounds, 0.005% hits | Diaphorase/resazurin coupled assay, resorufin fluorescence, 16 min; hits give high values; 1 = vehicle wells, 0 = NADH-free wells | activation factor at 20 µM;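 active = diaphorase activity raised at least twofold by the compound at 20 µM; inactive = activation factor below 2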
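Test system: Clostridium kluyveri diaphorase, purified enzyme; input: enzyme 0.07 U/mL final; buffer or medium: 50 mM HEPES pH 7.4 with 4.542 mM MgCl2, 0.005% Tween 20; also added: 0.114 mM NADH and 0.1 mM resazurin, final amounts; schedule: 16 min enzyme reaction, ambient temperature; technique: fluorescence of resorufin, 544 nm excitation, 590 nm emission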
Diaph inh CS: counter-screen for diaphorase-based assays: diaphorase inhibitors and chemical oxidizers; diaphorase resazurin-to-resorufin fluorescence, NADH, 16 min; bacterial (C. kluyveri) enzyme, not human; inhibition, % at 20 µM; 190,000 compounds, 0.69% hits; AID 1217;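 active = primary screen inhibition at 20 µM above a set limit, cut at about 50% in these data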;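 note: plate controls were DMSO with full reaction for no effect and wells lacking NADH for full effect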
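material = Clostridium kluyveri diaphorase enzyme | amount = 0.14 U/mL diaphorase, enzyme working solution | schedule = incubation 16 min, room temperature | detection = fluorescence of resorufin formed from resazurin, Ex 544/Em 590 nm | benchmarks = positive control minus NADH, DMSO neutral control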
WT yeast gro inh: growth inhibition of WT yeast, mitochondrial fusion screen; mitochondrial fusion phenotypic screen, WT strain; AID 1362; inhibition, % at 10 µM; 190,000 compounds, 2.1% hits; in the data active = inhibition above about 58%; tested in S. cerevisiae
KCC2 mod: KCC2 (human) Cl- transport modulation; Q9H2X9; KCC2 cells, thallium flux FluoZin-2 fluorescence; B-score of Tl+ flux slope (higher = more flux/activation; lower = inhibition) at 10 µM; 190,000 compounds, 2.2% hits;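 active = thallium flux slope and its plate-corrected score both differing from the plate sample mean at a set confidence after two filtering rounds, in either direction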;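 note: slope of fluorescence scaled to starting intensity during 10 to 20 s after thallium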
Target sequence (Q9H2X9 whole entry, looked up): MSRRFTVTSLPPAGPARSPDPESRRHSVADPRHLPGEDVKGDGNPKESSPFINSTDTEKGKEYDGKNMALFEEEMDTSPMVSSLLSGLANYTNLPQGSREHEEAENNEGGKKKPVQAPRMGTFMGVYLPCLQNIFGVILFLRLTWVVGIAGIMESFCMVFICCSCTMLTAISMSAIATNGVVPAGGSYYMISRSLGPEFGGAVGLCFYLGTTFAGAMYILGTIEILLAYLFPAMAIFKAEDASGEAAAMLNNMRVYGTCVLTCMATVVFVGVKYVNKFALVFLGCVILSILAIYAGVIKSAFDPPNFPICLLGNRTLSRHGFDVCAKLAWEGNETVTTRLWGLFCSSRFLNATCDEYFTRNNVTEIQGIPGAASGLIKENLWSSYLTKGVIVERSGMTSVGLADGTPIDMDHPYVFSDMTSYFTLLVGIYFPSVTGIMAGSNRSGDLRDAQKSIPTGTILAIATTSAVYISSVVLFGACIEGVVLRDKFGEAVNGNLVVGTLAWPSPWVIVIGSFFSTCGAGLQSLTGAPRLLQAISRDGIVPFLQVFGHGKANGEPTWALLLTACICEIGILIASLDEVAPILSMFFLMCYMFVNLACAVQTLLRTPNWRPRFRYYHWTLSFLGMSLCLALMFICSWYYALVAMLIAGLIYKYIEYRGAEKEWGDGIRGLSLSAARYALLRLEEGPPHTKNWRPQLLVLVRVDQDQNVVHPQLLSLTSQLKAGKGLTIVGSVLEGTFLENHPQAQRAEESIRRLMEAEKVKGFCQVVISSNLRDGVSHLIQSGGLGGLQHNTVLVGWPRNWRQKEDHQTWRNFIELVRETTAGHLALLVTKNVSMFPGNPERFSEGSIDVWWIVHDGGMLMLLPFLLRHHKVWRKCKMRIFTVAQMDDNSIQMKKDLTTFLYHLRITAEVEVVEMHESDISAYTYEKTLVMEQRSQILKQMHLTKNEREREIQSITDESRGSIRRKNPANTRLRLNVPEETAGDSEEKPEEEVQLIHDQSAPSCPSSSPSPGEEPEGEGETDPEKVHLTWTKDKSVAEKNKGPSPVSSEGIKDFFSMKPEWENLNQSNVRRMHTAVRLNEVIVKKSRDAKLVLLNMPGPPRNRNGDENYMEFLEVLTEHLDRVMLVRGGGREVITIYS
KCC2 sec1: KCC2 (human) modulation, secondary assay; shares compounds with KCC2 mod; HEK293-KCC2, thallium flux, FluoZin2 fluorescence; hits give high values; normalised thallium flux (F/F0 slope) at 10 µM; 3,700 compounds, 15% hits;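 active = thallium flux slope above the same plate's solvent-only control mean plus 3 SD; inconclusive = the two replicate wells disagree; inactive = no significant difference from solvent-only control wells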
KCC2 bumet counter: thallium flux despite bumetanide block in KCC2 cells, secondary assay 3; shares compounds with KCC2 mod; HEK293-KCC2 + bumetanide/ouabain, thallium flux FluoZin2; hits give high values; normalized thallium flux at 10 µM; 3,700 compounds, 49% hits; AID 1714;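 active = thallium entry rate above the same plate's blocked-transporter control wells by more than 3 SD; inconclusive = the two repeat wells disagree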;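 note: raw slope of fluorescence over initial fluorescence between 10 and 20 s after thallium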
KCC2 sec2: KCC2 (human) modulation, second secondary assay. shares compounds with KCC2 mod. HEK293-KCC2, thallium flux FluoZin2 fluorescence; actives lie on both sides; F/F0 rise rate, 10–20 s post-thallium. normalized thallium flux at 10 µM. 3,700 compounds, 23% hits;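 active = thallium flux slope more than 3 SD above or below the plate's solvent-only control mean, mostly below; inconclusive = the two repeat wells disagreed; inactive = no significant shift from solvent-only controls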;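 note: raw slope with 0.1% DMSO as baseline and bumetanide as block control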
HEK counter1: acts in parental HEK cells, KCC2 counter-screen. shares compounds with KCC2 mod. HEK293 parental cells, thallium flux FluoZin2, ouabain; baseline-ratio fluorescence slope, 10–20 s after thallium. thallium flux rate (normalised fluorescence) at 10 µM. 3,700 compounds, 46% hits;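 active = thallium flux rate significantly above the same plate's solvent-only control wells, beyond their mean plus 3 SD; inconclusive = the two replicate wells gave conflicting results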
KCC2 ouabain: KCC2 (human) modulation, ouabain retest | 3,700 compounds, 48% hits | AID 1717 | shares compounds with KCC2 mod | HEK293-KCC2, thallium flux FluoZin2 fluorescence; bidirectional: low = inhibitor, high = activator | raw Tl+ flux slope (below DMSO = inhibition, above = activation) at 10 µM;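 active = thallium flux slope beyond 3 SD from same-plate DMSO control mean in most replicates, usually higher, sometimes lower; inconclusive = repeat tests gave conflicting results; inactive = no significant difference from controls in most replicates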;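 note: slope of initial-normalized fluorescence between seconds 10 and 20 after thallium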
HEK counter2: acts in parental HEK cells, second KCC2 counter-screen. shares compounds with KCC2 mod. HEK293 parental, thallium flux FluoZin-2 fluorescence slope. thallium flux slope at 10 µM. 3,700 compounds, 33% hits. AID 1718;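 active = thallium flux slope above the same plate's solvent-control mean plus 3 SD in both duplicate wells; inconclusive = duplicate wells that disagreed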;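 note: run without ouabain in cells lacking the KCC2 cotransporter; slope of fluorescence scaled to its starting value between 10 and 20 s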
ROMK hit retest: human ROMK channel modulation, retest confirmation; shares compounds with ROMK primary; ROMK thallium flux, fluorescence ratio; hits give low values; normalized thallium flux (F/F0 slope) at 10 µM; 3,000 compounds, 54% hits; AID 1917;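 active = Flux at 10 µM at least 3 SD below or above vehicle control mean in one or both replicates; inconclusive = no clear call, values can overlap the other calls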
An asterisk follows results filed as active; u = inconclusive; x = no result shown.

SMILES	Lmaj promast	ROMK primary	Diaphorase act	Diaph inh CS	WT yeast gro inh	KCC2 mod	ROMK hit retest	others
COc1cccc(O)c1CN1CCCC(C(=O)c2ccccc2SC)C1 (stereo unspecified)	20.2	-0.635	1	4.0	-8.9	-0.0906	x
CCCCCCOc1ccc(CN2CCN(CC)CC2)cc1	97.1*	-3.95*	0.9	6.3	25.7	-0.174	0.0597*
CCCCC1(CCCC)C(=O)NC(=Nc2cccc(C)c2)NC1=O	25.9	x	1	2.3	3.0	-2.55	0.052*
CC(C)CC1C(C#N)=C(N)Oc2c1c(=O)oc1ccccc21 (stereo unspecified)	-3.5	x	0.9	11.4	5.7	0.608	x
Cc1nn(C)c(C)c1P(=S)(c1c(C)nn(C)c1C)N(C)C	9.4	x	0.9	10.4	10.2	-0.227	x
Cc1ccsc1C(=O)C1CCCN(Cc2ccc(-n3cccn3)cc2)C1 (stereo unspecified)	-0.7	-1.27	0.8	20.0	-14.5	-0.59	x
COc1ccccc1OP(=O)(Nc1cccnc1)Oc1ccccc1OC	10.1	x	1	4.7	-2.3	-0.968	0.062*
CCC(=NCCCn1ccnc1)c1c(O)n(Cc2ccccc2)c(=O)[nH]c1=O	3.0	-0.218	1	4.9	7.8	x	x
CC(=O)Nc1cc(C(=O)N2CCC3(CC2)OCCO3)ccc1S(=O)(=O)c1ccc(C)cc1	-6.5	0.0086	0.9	6.2	3.4	x	x
CCCC(=O)Nc1cc(C(=O)N2CCC3(CC2)OCCO3)ccc1S(=O)(=O)c1ccc(C)cc1	-6.7	x	1	2.5	-4.2	-5.15*	x	KCC2 sec1=0.00968;KCC2 bumet counter=0.00605;KCC2 sec2=0.0325;HEK counter1=0.00728;KCC2 ouabain=0.0218;HEK counter2=0.0104
C=CCN1C(=O)NC(=O)/C(=C/c2cc3c4c(c2)CCCN4CCC3)C1=O	93.1*	-4.35*	0.8	24.0	21.2	-0.268	0.0559*
O=C(CCl)Nc1nccs1	x	-0.00171	x	x	x	-0.539	x
C1=C(c2c[nH]c3ccccc23)CCN(Cc2ccccc2)C1	39.3	-3.71*	1	-0.6	20.1	0.43	0.0496*
CC(=O)OC1N=C(c2ccccc2Cl)c2cc(Br)ccc2NC1=O (stereo unspecified)	x	1.66	x	x	x	-0.342	x
O=C1NC(=O)C2(Cc3c(nc4ccccn4c3=O)N3CCCCCC32)C(=O)N1Cc1ccccc1 (stereo unspecified)	96.7*	-2.72	0.8	22.3	15.2	-3.95*	x	KCC2 sec1=0.00626;KCC2 bumet counter=0.0051;KCC2 sec2=u;HEK counter1=0.00513*;KCC2 ouabain=0.0163*;HEK counter2=0.0085
CCOC(=O)C(O)(c1ccc(NC(=S)NC(=O)c2ccc(Cl)cc2Cl)c(C)c1)C(F)(F)F (stereo unspecified)	23.1	x	0.7	28.3	76.8*	5.45*	x	KCC2 sec1=0.00626;KCC2 bumet counter=0.0291*;KCC2 sec2=0.036;HEK counter1=0.0138*;KCC2 ouabain=0.0292*;HEK counter2=0.0157*
CCOc1cc(CNC(C)C(O)c2ccccc2)cc(Cl)c1OCC (stereo unspecified)	45.9	-2.79*	0.9	7.0	12.0	1.6	0.0586*
O=C(CN1CC=C(c2ccccc2)CC1)NC(=O)NCc1ccccc1	-8.4	-0.128	1	-0.2	7.0	0.0488	x
Cc1cc(C)cc(N2C(=O)NC(=O)/C(=C\c3cccn3-c3ccccc3)C2=O)c1	36.1	-0.187	1	3.2	-1.7	0.155	x
O=C1NC(=O)C2(Cc3ccccc3N3CCCC32)C(=O)N1Cc1ccccc1 (stereo unspecified)	-3.2	x	0.8	18.1	-1.7	-0.779	x
CC(C)(C)NC(=S)/N=C(\N)N[N+](=O)[O-]	-6.5	-0.0177	0.9	8.2	-2.4	0.0736	x
COc1cc2c(cc1OC)[C@@H]1C(=O)c3ccc4c(c3O[C@@H]1CO2)C[C@H](C(C)C)O4	x	x	x	x	x	-1.56	0.0639*
CC/C(=N\NC(=O)Nc1ccccc1)c1c(O)n(Cc2ccccc2)c(=O)[nH]c1=O	x	0.0714	x	x	x	-0.542	x
CC(C)CN(C(=O)CN1CC=C(c2ccccc2)CC1)c1c(N)n(CC(C)C)c(=O)[nH]c1=O	-5.3	-1.15	0.8	16.1	-0.4	-0.0124	x
Cc1ccc(NP(=O)(Oc2ccccc2F)Oc2ccccc2F)cc1C	7.4	-0.369	0.8	20.0	42.2	0.0373	x
SMILES	Lmaj promast	ROMK primary	Diaphorase act	Diaph inh CS	WT yeast gro inh	KCC2 mod	ROMK hit retest	others
O=C(Nc1ccc2ccccc2c1)N1C[C@H]2C[C@@H](C1)c1cccc(=O)n1C2	x	0.406	x	x	x	0.496	x
Cc1ccc(S(=O)(=O)Nc2cc(C(=O)N3CCC4(CC3)OCCO4)ccc2N2CCCCC2)cc1	23.8	-2.19	0.8	22.7	0.0	x	x
CCC(=NCCOc1ccc(Cl)cc1)c1c(O)n(C)c(=O)n(C)c1=O	-9.9	-3.08*	0.9	8.0	7.3	-0.241	0.0658*
OC(COCc1ccc(Cl)cc1)CN1CC=C(c2ccccc2)CC1 (stereo unspecified)	88.0*	-3.34*	0.9	11.4	50.6	-0.288	0.0602*
CN1CCN(C(=O)COc2ccc3ccccc3c2Br)CC1	-1.6	-1.72	0.8	15.0	3.3	-0.268	x
Cn1cccc1/C=C1/C(=O)NC(=O)N(C(C)(C)C)C1=O	x	4.16*	x	x	x	0.469	0.0819
O=c1[nH]c(=O)n(Cc2ccccc2Cl)c(O)c1/C=C1/C=CC=N1	23.8	2.6*	0.9	7.9	-8.7	0.848	u
COc1ccc2c(c1)CC1(CN2C)C(=O)NC(=O)N(CCc2ccccc2)C1=O (stereo unspecified)	-5.7	-0.694	0.6	37.3	-6.5	0.00847	x
CC(=O)Nc1cc(C(=O)N2CCC3(CC2)OCCO3)ccc1S(=O)(=O)c1ccc(Cl)cc1	-7.7	-0.129	0.9	14.8	x	-6.36*	x	KCC2 sec1=0.00765;KCC2 bumet counter=0.00531;KCC2 sec2=0.0296;HEK counter1=0.00851;KCC2 ouabain=0.0186;HEK counter2=0.0118
CC(C)CC(=O)NC(Oc1ccc(Cl)cc1)C(Cl)(Cl)Cl (stereo unspecified)	4.4	x	0.8	21.4	6.0	x	x
